# PAFAH2 inh = PAFAH2 (human) inhibition. 340,000 compounds, 0.99% hits. AID 492956. recombinant PAFAH2, FP-rhodamine activity probe, fluorescence polarization. Q99487. inhibition, % at 3.39 µM;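 active = inhibition above the mean over all tested compounds plus 3 SD, cut at about 30% in these data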;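 also: inhibitors block probe labeling of enzyme so polarization drops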
# pPAFAH inh = pPAFAH (human) enzyme inhibition. Q13093. recombinant pPAFAH, FP-rhodamine probe fluorescence polarization. inhibition, % at 3.39 µM. 330,000 compounds, 1.5% hits. AID 463082;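 active = inhibition above the mean inhibition across the screen plus 3 SD, cut at about 25% in these data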;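 also: inhibitors block binding of the rhodamine activity-based probe so polarization drops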
# ABHD4 inh = ABHD4 (mouse) inhibition, primary FP screen | Q8VD66 | purified mABHD4, FP-Rh probe fluorescence polarization | inhibition, % at 8.92 µM | 370,000 compounds, 0.54% hits | AID 720543;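 active = inhibition exceeding the mean over every tested compound plus 3 SD, cut at about 30% in these data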
# Target sequence (Q8VD66 whole entry, looked up): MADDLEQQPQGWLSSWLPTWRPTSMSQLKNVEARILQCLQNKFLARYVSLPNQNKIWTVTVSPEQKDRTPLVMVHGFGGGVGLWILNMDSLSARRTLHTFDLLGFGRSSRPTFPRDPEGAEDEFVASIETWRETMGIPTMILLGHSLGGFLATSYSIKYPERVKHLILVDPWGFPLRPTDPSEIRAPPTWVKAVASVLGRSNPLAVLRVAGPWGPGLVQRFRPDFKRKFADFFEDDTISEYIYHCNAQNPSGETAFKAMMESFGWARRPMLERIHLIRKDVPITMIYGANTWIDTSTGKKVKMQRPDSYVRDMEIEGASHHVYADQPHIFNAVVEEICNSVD
#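 Assay system: mABHD4 protein; medium: HEPES pH 7.0, NaCl, Pluronic buffer; dosing: 8.92 µM, single dose; schedule: 45 min + 60 min at 25 °C; signal: FP readout, ex 525 nm / em 598 nm; read-out: normalized percent inhibition of probe labeling; repeats: single replicate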
# HTRA1 inhibitor = blocks human HTRA1 serine peptidase | Q92743 | recombinant HTRA1, FP-rhodamine activity-based probe, fluorescence polarization | inhibition, % at 5.96 µM | 340,000 compounds, 0.5% hits | AID 504803; in the data active = inhibition above about 36%
# PAFAH1B2 FP inh = PAFAH1B2 (human) inhibition | 340,000 compounds, 1.2% hits | inhibition, % at 3.39 µM | AID 492953 | recombinant PAFAH1B2, FP-rhodamine activity probe, fluorescence polarization | P68402;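 active = inhibition above the mean of all tested compounds plus 3 SD, cut at about 24% in these data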
# Target sequence (P68402 whole entry, looked up): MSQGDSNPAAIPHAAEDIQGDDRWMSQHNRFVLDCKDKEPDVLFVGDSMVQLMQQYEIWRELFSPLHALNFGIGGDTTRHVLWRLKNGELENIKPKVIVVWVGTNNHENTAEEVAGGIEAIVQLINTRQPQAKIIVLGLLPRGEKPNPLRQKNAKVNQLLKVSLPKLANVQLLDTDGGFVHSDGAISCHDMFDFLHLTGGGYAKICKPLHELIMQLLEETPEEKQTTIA
# PAFAH1B3 inh = PAFAH1B3 (human) inhibition | inhibition, % at 3.39 µM | Q15102 | 340,000 compounds, 0.28% hits | recombinant PAFAH1B3, FP-rhodamine probe, fluorescence polarization | AID 492972;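 active = inhibition above the screen-wide average of all tested compounds plus 3 SD, cut at about 25% in these data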
# PAFAH1B3 confirm = PAFAH1B3 (human) inhibition, confirmed. inhibition, % at 3.39 µM. recombinant PAFAH1B3, FP-Rh activity-based probe, fluorescence polarization. 390 compounds, 30% hits. shares compounds with PAFAH1B3 inh;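 active = average inhibition over triplicate runs above the hit cutoff set in the earlier primary screen, cut at about 25% in these data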
# HTRA1 conf = confirmation of human HTRA1 inhibitors; shares compounds with HTRA1 inhibitor; recombinant HTRA1, FP-rhodamine activity-based probe, fluorescence polarization; 1,600 compounds, 66% hits; inhibition, % at 5.96 µM;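 active = mean inhibition over three repeats above a set limit taken from the earlier primary screen, cut at about 37% in these data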;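 also: inhibitors block probe binding so polarization drops and inhibition rises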
# mABHD4 conf = confirmation of mouse ABHD4 inhibitors; shares compounds with ABHD4 inh; purified mABHD4, FP-Rh probe fluorescence polarization; inhibition, % at 8.92 µM; 1,800 compounds, 55% hits;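 active = mean inhibition across replicates above the hit cutoff set in the primary screen, cut at about 30% in these data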
# A number is an active result; – = inactive; · = not tested or not shown; + = active, no number. An excerpt weighted towards active compounds, which were near 2.8% of everything screened.
SMILES,PAFAH2 inh,pPAFAH inh,ABHD4 inh,HTRA1 inhibitor,PAFAH1B2 FP inh,PAFAH1B3 inh,HTRA1 conf,others
Nc1ccc2c(c1)C(=O)C(=O)c1ccccc1-2,62,–,–,42,25,76,–,
COC(=O)c1cc(S(=O)(=O)N2CCOCC2)c(Cl)cc1N1CCOCC1,–,–,–,–,–,–,·,
COc1ccc(OC)c(NC(=O)CSc2nncc3ccc(OC)c(OC)c23)c1,–,–,43,44,–,–,–,mABHD4 conf=32
CCN(CC)CCn1nc2c3c(cccc3c1=O)-c1ccccc1-2,–,–,–,–,–,–,·,
Cn1cccc1C=NNC(=O)c1cc(-c2ccc(Cl)cc2)n[nH]1,·,·,–,·,·,·,·,
Cc1ccc2cc(N)ccc2n1,–,·,–,–,–,–,·,
COc1ccccc1N1C(=O)N(C(C)=O)C2C1Nc1ccccc1N2C (stereo unspecified),–,–,–,49,–,–,–,
Cc1ccc(NC(=O)Cc2ccc(OC(F)F)cc2)c(S(=O)(=O)N2CCOCC2)c1,·,·,–,·,·,·,·,
Cc1ccc(CN2CCCCC(NC(=O)c3cccc(C(F)(F)F)c3)C2=O)cc1 (stereo unspecified),·,·,–,·,·,·,·,
CCc1nc2ccc(C(=O)N3CCN(CC)CC3)cc2nc1CC,–,–,–,–,–,27.7,·,PAFAH1B3 confirm=–
CC1=CC(C)(C)Nc2ccc(Cc3ccc4c(c3)C(C)=CC(C)(C)N4)cc21,–,–,31,51,–,–,37,mABHD4 conf=33
Oc1ccc(/C=N/NC(=S)Nc2cccnc2)c(O)c1,–,–,–,–,–,–,·,
c1csc(CNc2ncnc3ccc(-c4ccc5c(c4)OCO5)cc23)n1,·,·,–,·,·,·,·,
CC1=NNC(=O)C1CC(=O)N/N=C/C(C)=C/c1ccccc1 (stereo unspecified),–,–,–,–,–,–,·,
COc1cc(/C=N/NC(=O)c2ccc(Cn3cc([N+](=O)[O-])cn3)o2)cc(Br)c1O,–,–,–,–,–,–,·,
COc1ccc2nc(NN=C(C)c3ccccn3)cc(C)c2c1,–,·,–,55,–,–,67,
O=C(CSc1nnc(-c2ccccc2F)n1-c1ccccc1)c1ccc2ccccc2c1,·,·,–,·,·,·,·,
Cc1ccc2[nH]c(=O)c(C3C(C#N)=C(N)Oc4c3ccc3cccnc43)cc2c1 (stereo unspecified),–,25,–,73,–,–,–,
Cc1cc(NC2=CC(=O)C(=O)c3ccccc32)no1,–,·,–,–,–,33,·,PAFAH1B3 confirm=34
COc1ccc2[nH]c3c4c(ccc3c2c1)C(=O)C=CC4=O,–,·,55.5,79.6,–,37.0,52.5,PAFAH1B3 confirm=–;mABHD4 conf=51.4
NC(=S)N/N=C/c1c(O)c(Br)cc2oc3c(c12)CCCC3,–,–,–,53,–,–,48,
CN1c2ccccc2N(C)C1(C)c1ccccc1,–,–,–,–,–,–,·,
CCCCNC(=O)C[C@@H]1C[C@]2(C(=O)OCC)CCC3=C2N(CCC3)C1=O,·,·,–,·,·,·,·,
[O-][n+]1onc2c1CCc1nnc(-c3ccccc3)cc1-2,–,–,–,–,–,78,·,PAFAH1B3 confirm=84
C[C@@H]1[C@@H](O)C[C@@]2(C[C@H](O)c3cc(Cl)cc(Cl)c3O2)O[C@H]1c1ccccc1Cl,·,·,–,·,·,·,·,
SMILES,PAFAH2 inh,pPAFAH inh,ABHD4 inh,HTRA1 inhibitor,PAFAH1B2 FP inh,PAFAH1B3 inh,HTRA1 conf,others
Nc1[nH]c(C(=O)c2ccccc2)c(-c2cccnc2)c1C(=O)NCCc1c[nH]c2ccccc12,·,·,–,·,·,·,·,
CC1OC(CC(=O)O)CC2=C1C(=O)c1c(O)cccc1C2=O (stereo unspecified),–,·,39.8,–,–,53.0,·,PAFAH1B3 confirm=–;mABHD4 conf=44.0
Cc1ccccc1CN1CCCCC(NC(=O)Nc2cccc([N+](=O)[O-])c2)C1=O (stereo unspecified),·,·,–,·,·,·,·,
C[C@H](O)[C@@H]1CN2CCc3c([nH]c4c(-c5ccc6c(c5)OCO6)cccc34)[C@@H]2C[C@@H]1N(C)C(=O)NC1CCCCC1,·,·,–,·,·,·,·,
O=[N+]([O-])c1ccc(N/N=C/c2c[nH]c3ccccc23)c(S(=O)(=O)Nc2ccc(Cl)cc2)c1,–,–,–,–,–,30,·,PAFAH1B3 confirm=–
CCC[C@H]1[C@@H](NCc2ccccc2)CC[C@@]23CCCN2C(=O)CCC[C@@H]13,·,·,–,·,·,·,·,
Oc1ccc(CCNc2c3ccccc3nc3ccccc23)cc1O,–,–,–,62.2,–,39.9,83.8,PAFAH1B3 confirm=33.0
CCN(c1ccccc1)S(=O)(=O)c1ccc(Cl)c(NC(=O)COC(=O)c2cc(O)c3ccccc3c2O)c1,·,–,·,·,·,·,·,
O=C(CCCCCN1C(=O)C2C3C=CC(C3)C2C1=O)N1CCN(c2ncccn2)CC1 (stereo unspecified),·,·,–,·,·,·,·,
O=C(CSc1nnc(-c2ccccn2)n1-c1ccc(Cl)cc1)Nc1ccc2c(c1)OCCO2,·,·,–,·,·,·,·,
CN(C)CCCNC(=O)c1ccc(-c2cc(O)c3ncccc3c2)cc1,–,–,–,69,–,–,85,
O=c1oc2cc(O)ccc2cc1-c1nc2c(s1)CCc1ccccc1-2,–,–,–,–,–,33.4,·,PAFAH1B3 confirm=–
C=CCN(C(=O)[C@@H](C)[C@@H](O)c1ccc(Cl)cc1)c1ccccc1,·,·,–,·,·,·,·,
Cc1ccc2c(c1)C(CS(=O)(=O)NCCc1ccccc1)NC2 (stereo unspecified),·,·,–,·,·,·,·,
CNC(=O)c1cccc(NC(=O)c2cc(-c3ccccc3)nc3c2cnn3C(C)C)c1,–,–,–,–,–,–,·,
Nc1ccc(N=Nc2ccccc2)c2cccnc12,–,28,30,43,–,–,44,mABHD4 conf=55
CCN(CC)c1ccc(/C=N/Nc2nc3ccccc3[nH]2)c(O)c1,–,–,30.9,–,–,26.8,·,PAFAH1B3 confirm=25.6;mABHD4 conf=80.1
O=S(=O)(Nc1ccc(N=Nc2ccc(O)c3ccccc23)cc1)c1ccccc1,–,–,–,44.2,–,36.0,–,PAFAH1B3 confirm=–
C[C@@H]1C=C(C(=O)NCc2nc3ccccc3[nH]2)O[C@H](OCCCCO)C1,–,–,–,–,–,+,·,PAFAH1B3 confirm=–
COc1ccc(-c2ccc(/C=N/NC(=O)Cc3nnc(N)s3)o2)cc1Cl,·,–,–,·,·,·,·,
Cc1cccc(CCNC(=O)Cn2ncc3c2-c2cc(C)ccc2OC3)c1,·,·,–,·,·,·,·,
Cc1sc2ncnc(N/N=C/c3ccccc3O)c2c1C,–,–,–,60,–,–,61,
CN1Cc2nnn(Cc3ccccc3)c2-c2cc(N3CCCCC3)ccc2S1(=O)=O,·,·,–,·,·,·,·,
O=C(N/N=C/c1cc(Br)ccc1OC(=O)c1ccc(Br)cc1)c1ccncc1,–,–,–,–,–,26,·,PAFAH1B3 confirm=–

# Bioassay records as filed in PubChem BioAssay.
